Assay results: ChEMBL document CHEMBL3046613 (J Agric Food Chem, 2010)
Values after ≈ are worked out from the molar mass of the structure shown. Structures can show the parent of a compound that is named as a salt.

Tests used:
Tobacco mosaic virus [1] = experiment: Antiviral activity against Tobacco mosaic virus (TMV) inoculated on fresh tobacco leaves followed by dipping into compound solution at 25 ug/mL for 20 min and measured 72 hr post compound treatment by half-leaf method; type: functional
How it was run: (§1)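 Half-leaf method. Fresh tobacco leaves at the 5-6 growth stage were inoculated by juice-leaf rubbing with TMV at 5.88 × 10-2 μg/mL. Leaves were cut into halves along the main vein. Each half was immersed for 20 min in compound solution or in double-distilled water, then cultured at 25 °C for 72 h. Each concentration was run at least three times.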

Tobacco mosaic virus [2] = experiment: Antiviral activity against Tobacco mosaic virus (TMV) inoculated on fresh tobacco leaves followed by dipping into compound solution at 5 ug/mL for 20 min and measured 72 hr post compound treatment by half-leaf method; type: functional; how it was run: as §1
Tobacco mosaic virus [3] = experiment: Antiviral activity against Tobacco mosaic virus (TMV) inoculated on 100 ug/mL compound smeared Nicotiana tabacum leaves assessed as protective effect against viral infection measured 3 to 4 days post viral infection; type: functional
How it was run: (§2)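 N. tabacum L. leaves of the same age were used. Compound solution was smeared on the left half and solvent control on the right half. Leaves were inoculated with TMV 12 h later.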

Tobacco mosaic virus [4] = experiment: Antiviral activity against Tobacco mosaic virus (TMV) pre-treated with 100 ug/mL compound for 30 min followed by inoculation on left side of Nicotiana tabacum leaves assessed as virus inactivation effect measured 3 to 4 days post viral infection; type: functional
How it was run: (§3)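 TMV was mixed with an equal volume of compound solution for 30 min, then inoculated on the left half of N. tabacum L. leaves. A solvent-plus-virus mixture was inoculated on the right half as control. Local lesions were counted 3-4 days after inoculation. Each compound was run in three replicates.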

Tobacco mosaic virus [5] = experiment: Antiviral activity against Tobacco mosaic virus (TMV) inoculated on fresh tobacco leaves followed by dipping into compound solution for 20 min and measured 72 hr post compound treatment by half-leaf method; type: functional, organism-based; how it was run: as §1
Tobacco mosaic virus [6] = experiment: Antiviral activity against Tobacco mosaic virus (TMV) inoculated on fresh tobacco leaves followed by dipping into compound solution at 100 ug/mL for 20 min and measured 72 hr post compound treatment by half-leaf method; type: functional; how it was run: as §1
Tobacco mosaic virus [7] = experiment: Antiviral activity against Tobacco mosaic virus (TMV) inoculated on whole Nicotiana tabacum leaves followed by smearing with 100 ug/mL compound solution on left side of leaves assessed as viral infection curative effect measured 3 to 4 days post viral infection; type: functional
How it was run: (§4)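 Whole growing N. tabacum L. leaves of the same age were dip-inoculated with TMV at 6.0 × 10-3 mg/mL.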

Tobacco mosaic virus [8] = experiment: Antiviral activity against Tobacco mosaic virus (TMV) inoculated on fresh tobacco leaves followed by dipping into compound solution at 50 ug/mL for 20 min and measured 72 hr post compound treatment by half-leaf method; type: functional; how it was run: as §1
Tobacco mosaic virus [9] = experiment: Antiviral activity against Tobacco mosaic virus (TMV) inoculated on fresh tobacco leaves followed by dipping into compound solution at 40 ug/mL for 20 min and measured 72 hr post compound treatment by half-leaf method; type: functional; conditions: for inhibition at 40 µg/mL: Tobacco mosaic virus; how it was run: as §1
Tobacco mosaic virus [10] = experiment: Antiviral activity against Tobacco mosaic virus (TMV) inoculated on 500 ug/mL compound smeared Nicotiana tabacum leaves assessed as protective effect against viral infection measured 3 to 4 days post viral infection; type: functional; how it was run: as §2
Tobacco mosaic virus [11] = experiment: Antiviral activity against Tobacco mosaic virus (TMV) inoculated on fresh tobacco leaves followed by dipping into compound solution at 500 ug/mL for 20 min and measured 72 hr post compound treatment by half-leaf method; type: functional; how it was run: as §1
Tobacco mosaic virus [12] = experiment: Antiviral activity against Tobacco mosaic virus (TMV) inoculated on fresh tobacco leaves followed by dipping into compound solution at 125 ug/mL for 20 min and measured 72 hr post compound treatment by half-leaf method; type: functional; how it was run: as §1
Tobacco mosaic virus [13] = experiment: Antiviral activity against Tobacco mosaic virus (TMV) inoculated on whole Nicotiana tabacum leaves followed by smearing with 500 ug/mL compound solution on left side of leaves assessed as viral infection curative effect measured 3 to 4 days post viral infection; type: functional; how it was run: as §4
Tobacco mosaic virus [14] = experiment: Antiviral activity against Tobacco mosaic virus (TMV) pre-treated with 500 ug/mL compound for 30 min followed by inoculation on left side of Nicotiana tabacum leaves assessed as virus inactivation effect measured 3 to 4 days post viral infection; type: functional; how it was run: as §3
Tobacco mosaic virus [15] = experiment: Antiviral activity against Tobacco mosaic virus (TMV) inoculated on fresh tobacco leaves followed by dipping into compound solution at 250 ug/mL for 20 min and measured 72 hr post compound treatment by half-leaf method; type: functional; how it was run: as §1

SMILES: CC1(C)C2CC[C@]1(S(=O)(=O)O)C(=O)C2.COc1cc2c3c(c4cc(OC)c(OC)cc4c2cc1OC)CN1CCCC1C3 (stereo unspecified)
- inhibition at 25 µg/mL (Tobacco mosaic virus [1]): 42.4%
- inhibition at 5 µg/mL (Tobacco mosaic virus [2]): 32.3%
- Activity (Tobacco mosaic virus [3]): 47.7%
- Activity (Tobacco mosaic virus [4]): 55.6%
- EC50 (Tobacco mosaic virus [5]): 23.6 µg/mL
- inhibition at 100 µg/mL (Tobacco mosaic virus [6]): 73.9%
- Activity (Tobacco mosaic virus [7]): 65.5%
- inhibition at 50 µg/mL (Tobacco mosaic virus [8]): 60.6%

SMILES: COc1cc(/C=C/C(=O)O)ccc1O.COc1cc2c3c(c4cc(OC)c(OC)cc4c2cc1OC)CN1CCCC1C3 (stereo unspecified)
- inhibition at 25 µg/mL (Tobacco mosaic virus [1]): 18.5%
- inhibition at 5 µg/mL (Tobacco mosaic virus [2]): 15.7%
- Activity (Tobacco mosaic virus [3]): 45.5%
- Activity (Tobacco mosaic virus [4]): 51.1%
- EC50 (Tobacco mosaic virus [5]): 40.3 µg/mL
- inhibition at 100 µg/mL (Tobacco mosaic virus [6]): 72.2%
- Activity (Tobacco mosaic virus [7]): 13.8%
- inhibition at 50 µg/mL (Tobacco mosaic virus [8]): 68.5%

SMILES: COc1cc2c3c(c4cc(OC)c(OC)cc4c2cc1OC)CN1CCCC1C3.O=C(O)CC(O)(CC(=O)O)C(=O)O (stereo unspecified)
- inhibition (INH) (Tobacco mosaic virus [9]): 65.2%

SMILES: COc1cc2c3c(c4cc(OC)c(OC)cc4c2cc1OC)CN1CCCC1C3.O=C(O)c1cc(S(=O)(=O)O)ccc1O (stereo unspecified)
- inhibition at 25 µg/mL (Tobacco mosaic virus [1]): 35.7%
- inhibition at 5 µg/mL (Tobacco mosaic virus [2]): 15.6%
- Activity (Tobacco mosaic virus [3]): 38.6%
- Activity (Tobacco mosaic virus [4]): 42.2%
- EC50 (Tobacco mosaic virus [5]): 21.3 µg/mL
- inhibition at 100 µg/mL (Tobacco mosaic virus [6]): 92.8%
- Activity (Tobacco mosaic virus [7]): 62.1%
- inhibition at 50 µg/mL (Tobacco mosaic virus [8]): 79.9%

SMILES: COc1ccc2c3c(c4cc(OC)c(OC)cc4c2c1)CC1CCCN1C3 (racemic) [(+/-)-ANTOFINE]
- inhibition at 25 µg/mL (Tobacco mosaic virus [1]): 68.8%
- inhibition at 5 µg/mL (Tobacco mosaic virus [2]): 56.7%
- Activity (Tobacco mosaic virus [3]): 26.7%
- Activity (Tobacco mosaic virus [4]): 66.3%
- EC50 (Tobacco mosaic virus [5]): < 25 µg/mL
- inhibition at 100 µg/mL (Tobacco mosaic virus [6]): 80.7%
- Activity (Tobacco mosaic virus [7]): 54.4%
- inhibition at 50 µg/mL (Tobacco mosaic virus [8]): 69.7%

SMILES: COc1ccc2c3c(c4cc(OC)c(OC)cc4c2c1)CN1CCCC1C3 (racemic) [(+/-)-DEOXYTYLOPHORININE]
- inhibition at 25 µg/mL (Tobacco mosaic virus [1]): 65%
- Activity (Tobacco mosaic virus [3]): 60%
- Activity (Tobacco mosaic virus [4]): 67.4%
- inhibition at 40 µg/mL (Tobacco mosaic virus [9]): 79.2%
- EC50 (Tobacco mosaic virus [5]): < 25 µg/mL
- inhibition at 100 µg/mL (Tobacco mosaic virus [6]): 75%
- Activity (Tobacco mosaic virus [7]): 26.1%
- inhibition at 50 µg/mL (Tobacco mosaic virus [8]): 66.7%

SMILES: CNCC(=O)N[C@@H](CO)C(=O)N[C@H]1[C@H](O)[C@@H](O)[C@H](n2ccc(N)nc2=O)O[C@@H]1C(N)=O [NINGNANMYCIN]
- inhibition at 25 µg/mL (Tobacco mosaic virus [1]): 28.2%
- Activity (Tobacco mosaic virus [10]): 51.3%
- inhibition at 500 µg/mL (Tobacco mosaic virus [11]): 59.3%
- inhibition at 125 µg/mL (Tobacco mosaic virus [12]): 27%
- EC50 (Tobacco mosaic virus [5]): 440 µg/mL (≈ 992 µM)
- Activity (Tobacco mosaic virus [13]): 23%
- Activity (Tobacco mosaic virus [14]): 50.5%
- inhibition at 250 µg/mL (Tobacco mosaic virus [15]): 42.1%

SMILES: COc1cc2c3c(c4cc(OC)c(OC)cc4c2cc1OC)CN1CCCC1C3 (stereo unspecified) [TYLOPHORINE 2-HYDROXYSUCCINIC ACID SALT]
- inhibition at 40 µg/mL (Tobacco mosaic virus [9]): 69.1%

SMILES: COc1cc2c3c(c4cc(OC)c(OC)cc4c2cc1OC)CN1CCCC1C3.Nc1ccc(S(=O)(=O)O)cc1 (stereo unspecified) [TYLOPHORINE P-AMINOBENZENESULFONIC ACID SALT]
- inhibition at 25 µg/mL (Tobacco mosaic virus [1]): 58.8%
- inhibition at 5 µg/mL (Tobacco mosaic virus [2]): 31.4%
- Activity (Tobacco mosaic virus [3]): 38.6%
- Activity (Tobacco mosaic virus [4]): 75.6%
- EC50 (Tobacco mosaic virus [5]): 14.3 µg/mL
- inhibition at 100 µg/mL (Tobacco mosaic virus [6]): 80.9%
- Activity (Tobacco mosaic virus [7]): 34.5%
- inhibition at 50 µg/mL (Tobacco mosaic virus [8]): 74.3%

SMILES: COc1cc2c3c(c4cc(OC)c(OC)cc4c2cc1OC)CN1CCCC1C3.O=C(O)c1ccc(O)cc1 (stereo unspecified) [TYLOPHORINE P-HYDROXYBENZOIC ACID SALT]
- inhibition at 25 µg/mL (Tobacco mosaic virus [1]): 54.7%
- inhibition at 5 µg/mL (Tobacco mosaic virus [2]): 50%
- Activity (Tobacco mosaic virus [3]): 54.9%
- Activity (Tobacco mosaic virus [4]): 60.9%
- EC50 (Tobacco mosaic virus [5]): 7.7 µg/mL
- inhibition at 100 µg/mL (Tobacco mosaic virus [6]): 84.9%
- Activity (Tobacco mosaic virus [7]): 42.9%
- inhibition at 50 µg/mL (Tobacco mosaic virus [8]): 70%
